From ChEMBL document CHEMBL4014346, “Lead Optimization Generates CYP11B1 Inhibitors of Pyridylmethyl Isoxazole Type with Improved Pharmacological Profile for the Treatment of Cushing's Disease” (J Med Chem, 2017)

Tests used:
[1] = Selectivity ratio of IC50 for human CYP11B2 expressed in hamster V79MZ cells to IC50 for human CYP11B1 expressed in hamster V79MZ cells
How it was run: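 V79MZ cells expressing recombinant human CYP11B1 or CYP11B2, or rat CYP11B1, incubated with [1,2-³H]-11-deoxycorticosterone (100 nM) and inhibitor over a range of concentrations; ketoconazole as reference.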

[2] = AUC (0 to infinity) in Sprague-Dawley rat at 5 mg/kg, iv administered as single dose by HPLC-MS/MS analysis; assay type: ADME, organism-based; set-up: dose 5 mg/kg, route intravenous, time infinity; conditions: in vivo
[3] = Half life in Sprague-Dawley rat at 28 mg/kg, po administered as single dose by HPLC-MS/MS analysis; assay type: ADME, organism-based; conditions: in vivo
How it was run: (§1)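 Female Sprague-Dawley rats (244–299 g), 2 animals, given one oral dose under 2% isoflurane as a freshly sonicated suspension in 0.5% porcine gelatin/5% mannitol in water. Tail-vein plasma precipitated with acetonitrile plus diphenhydramine internal standard, quantified by HPLC-MS/MS in duplicate. Noncompartmental analysis; Cmax and Tmax read directly from the concentration–time curve; F derived against iv dosing.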

[4] = Volume of distribution at steady state in Sprague-Dawley rat at 5 mg/kg, iv administered as single dose by HPLC-MS/MS analysis; assay type: ADME, organism-based; conditions: in vivo, read-out: Vdss
How it was run: (§2)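 Female Sprague-Dawley rats (244–299 g), 2 animals; single iv dose in PEG300/ethanol/water (60/10/30), under 2% isoflurane anesthesia. Tail-vein blood taken into sodium citrate, plasma spun down, precipitated with acetonitrile containing diphenhydramine internal standard, analysed by HPLC-MS/MS with duplicate injections. Mean parameters from noncompartmental analysis.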

[5] = Cmax in Sprague-Dawley rat at 5 mg/kg, iv administered as single dose by HPLC-MS/MS analysis; assay type: ADME, organism-based; set-up: dose 5 mg/kg, route intravenous; conditions: in vivo; how it was run: as §2
[6] = Oral bioavailability in Sprague-Dawley rat at 28 mg/kg administered as single dose by HPLC-MS/MS analysis; assay type: ADME, organism-based; conditions: in vivo; how it was run: as §1
[7] = Clearance in Sprague-Dawley rat at 5 mg/kg, iv administered as single dose by HPLC-MS/MS analysis; assay type: ADME, organism-based; conditions: in vivo; how it was run: as §2
[8] = Cmax in Sprague-Dawley rat at 28 mg/kg, po administered as single dose by HPLC-MS/MS analysis; assay type: ADME, organism-based; set-up: dose 28 mg/kg, route oral; conditions: in vivo; how it was run: as §1
[9] = Tmax in Sprague-Dawley rat at 28 mg/kg, po administered as single dose by HPLC-MS/MS analysis; assay type: ADME, organism-based; conditions: in vivo; how it was run: as §1
[10] = AUC (0 to infinity) in Sprague-Dawley rat at 28 mg/kg, po administered as single dose by HPLC-MS/MS analysis; assay type: ADME, organism-based; set-up: dose 28 mg/kg, route oral, time infinity; conditions: in vivo
Rattus norvegicus = test: Time at which plasma concentration stays above in vitro rat CYP11B1 IC50 in Sprague-Dawley rat at 28 mg/kg, po administered as single dose; how it was run: as §1
[11] = Half life in Sprague-Dawley rat at 5 mg/kg, iv administered as single dose by HPLC-MS/MS analysis; assay type: ADME, organism-based; conditions: in vivo; how it was run: as §2

Row | AUC(0-inf) [2] [ng·h/mL] | half-life [3] [h] | Vd [4] [L/kg] | Cmax [5] [µM] | bioavailability [6] [%] | clearance [7] [mL/min/kg] | Cmax [8] [µM] | Tmax [9] [h] | AUC(0-inf) [10] [ng·h/mL] | half-life [11] [h] | SMILES | Ratio IC50 [1] | Time (Rattus norvegicus)
1 |  |  |  |  |  |  |  |  |  |  | Cc1cncc(Cc2cc(-c3ccccc3)no2)c1 | 16 | 
2 | 3680 | 3.3 | 3.1 | 27.8 | 50 | 22.6 | 6.4 | 2.5 | 10200 | 4.8 | COc1cncc(Cc2cc(-c3ccccc3)no2)c1 |  | <=7 hr
